Measurements taken from ChEMBL document CHEMBL1641558, “A novel series of potent and selective EP(4) receptor ligands: facile modulation of agonism and antagonism” (Bioorg Med Chem Lett, 2011).

Tests used:
[1] = biological target: T1, Prostaglandin E2 receptor EP4 subtype (Homo sapiens, UniProt P35408); experiment: Antagonist activity at human prostanoid EP4 receptor expressed in HEK293 cells assessed as inhibition of PGE2-induced cAMP accumulation by scintillation proximity assay; type: functional, cell-based
T1 sequence (P35408 whole entry): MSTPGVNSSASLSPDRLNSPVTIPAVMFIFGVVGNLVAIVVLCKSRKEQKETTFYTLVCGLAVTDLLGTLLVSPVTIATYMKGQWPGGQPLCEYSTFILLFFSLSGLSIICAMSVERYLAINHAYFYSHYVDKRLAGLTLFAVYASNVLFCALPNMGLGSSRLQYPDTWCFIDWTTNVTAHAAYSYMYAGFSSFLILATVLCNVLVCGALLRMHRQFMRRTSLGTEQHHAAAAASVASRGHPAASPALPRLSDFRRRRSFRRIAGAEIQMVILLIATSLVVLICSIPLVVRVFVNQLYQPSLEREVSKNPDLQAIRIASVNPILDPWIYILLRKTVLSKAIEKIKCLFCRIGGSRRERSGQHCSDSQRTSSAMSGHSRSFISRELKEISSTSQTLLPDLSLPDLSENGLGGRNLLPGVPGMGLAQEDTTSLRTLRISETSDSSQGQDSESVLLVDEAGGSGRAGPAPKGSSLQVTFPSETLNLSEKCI
How it was run: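 HEK293 cells expressing EP4 receptors. Antagonism is read as inhibition of PGE2-evoked rise in intracellular cAMP, reported as IC50. Agonism is read as cAMP elevation in the same cells without PGE2, reported as EC50.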

Homo sapiens [2] = species: Homo sapiens; experiment: Selectivity ratio of Ki for human prostanoid EP2 receptor to Ki for human prostanoid EP4
Homo sapiens [3] = species: Homo sapiens; experiment: Selectivity ratio of Ki for human prostanoid DP receptor to Ki for human prostanoid EP4
Homo sapiens [4] = species: Homo sapiens; experiment: Selectivity ratio of Ki for human prostanoid EP1 receptor to Ki for human prostanoid EP4
Homo sapiens [5] = species: Homo sapiens; experiment: Selectivity ratio of Ki for human prostanoid EP3 receptor to Ki for human prostanoid EP4
Homo sapiens [6] = species: Homo sapiens; experiment: Selectivity ratio of Ki for human prostanoid FP receptor to Ki for human prostanoid EP4
Homo sapiens [7] = species: Homo sapiens; experiment: Selectivity ratio of Ki for human prostanoid IP receptor to Ki for human prostanoid EP4
Homo sapiens [8] = species: Homo sapiens; experiment: Selectivity ratio of Ki for human prostanoid TP receptor to Ki for human prostanoid EP4
[9] = biological target: T1, Prostaglandin E2 receptor EP4 subtype; experiment: Displacement of [3H]PGE2 from human prostanoid EP4 receptor expressed in HEK293-EBNA cells after 60 mins by scintillation counting; type: cell-based
[10] = Half life in rat at 20 mg/kg, po and 5 mg/kg, iv; type: ADME, organism-based; details: in vivo
How it was run: (§1)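 Rat pharmacokinetics with potassium salts, given 20 mg/kg orally in 0.5% methocel and 5 mg/kg intravenously in 60% PEG 200. Half-life, oral bioavailability and clearance derived from these dosings.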

[11] = Bioavailability in rat at 20 mg/kg, po and 5 mg/kg, iv; type: ADME, organism-based; details: in vivo; how it was run: as §1
[12] = Clearance in rat at 20 mg/kg, po and 5 mg/kg, iv; type: ADME, organism-based; details: in vivo; how it was run: as §1
[13] = biological target: T1, Prostaglandin E2 receptor EP4 subtype; experiment: Agonist activity at human prostanoid EP4 receptor expressed in HEK293 cells assessed as cAMP accumulation by scintillation proximity assay

Row | Structure (SMILES) | IC50 [1] | Ratio Ki (Homo sapiens [2]) | Ratio Ki (Homo sapiens [3]) | Ratio Ki (Homo sapiens [4]) | Ratio Ki (Homo sapiens [5]) | Ratio Ki (Homo sapiens [6]) | Ratio Ki (Homo sapiens [7]) | Ratio Ki (Homo sapiens [8]) | Ki [9] | half-life [10] | bioavailability [11] | clearance [12] | EC50 [13]
1 | C[C@H](NC(=O)c1cccc2ccn(Cc3cccc(Cl)c3)c12)c1ccc(C(=O)O)cc1 | 6 nM | > 1000 | 16 | > 1000 | > 1000 | > 1000 | > 1000 | > 1000 | – | – | – | – | –
2 | C[C@H](NC(=O)c1cccc2c1N(Cc1ccc(-c3ccccc3)cc1)CC2)c1ccc(C(=O)O)cc1 | 1.3 nM | 139 | 57 | > 1000 | > 1000 | > 1000 | > 1000 | > 1000 | 0.28 nM | – | – | – | –
3 | C[C@H](NC(=O)c1cccc2c1N(Cc1ccc(C(F)(F)F)cc1)CC2)c1ccc(-c2nnn[nH]2)cc1 | 3.5 nM | – | – | – | – | – | – | – | 1 nM | 2.6 h | 54% | 28 mL/min/kg | –
4 | C[C@H](NC(=O)c1cccc2c1N(Cc1ccc(C(F)(F)F)cc1)CC2)c1ccc(-c2nn[nH]n2)cc1 | – | > 1000 | > 1000 | > 1000 | > 1000 | > 1000 | > 1000 | > 1000 | – | – | – | – | –
5 | C[C@H](NC(=O)c1cccc2c1N(Cc1ccc(C(=O)O)cc1)CC2)c1ccc(C(=O)O)cc1 | – | > 179 | > 73 | > 1000 | > 1000 | > 1000 | > 1000 | > 1000 | 54 nM | – | – | – | –
6 | C[C@H](NC(=O)c1cccc2c1N(Cc1cc(Br)cc(Br)c1)CC2)c1ccc(C(=O)O)cc1 | > 10000 nM | 151 | 209 | > 1000 | > 1000 | > 1000 | > 1000 | > 1000 | 0.33 nM | – | – | – | 0.36 nM
7 | C[C@H](NC(=O)c1cccc2c1N(Cc1cccnc1)CC2)c1ccc(C(=O)O)cc1 | 258 nM | > 127 | > 50 | > 1000 | > 1000 | > 1000 | > 1000 | > 1000 | 76 nM | – | – | – | –
8 | C[C@H](NC(=O)c1cccc2c1N(Cc1ccc(C(N)=O)cc1)CC2)c1ccc(C(=O)O)cc1 | 73 nM | > 1000 | > 1000 | > 1000 | > 1000 | > 1000 | > 1000 | > 1000 | 30 nM | – | – | – | –
9 | C[C@H](NC(=O)c1cccc2c1N(Cc1ccc(C#N)cc1)CC2)c1ccc(C(=O)O)cc1 | 7.3 nM | 603 | 916 | > 1000 | > 1000 | > 1000 | > 1000 | > 1000 | 3.1 nM | – | – | – | –
10 | C[C@H](NC(=O)c1cccc2c1N(Cc1cccc(C(N)=O)c1)CC2)c1ccc(C(=O)O)cc1 | 72 nM | 582 | 461 | > 1000 | > 1000 | > 1000 | > 1000 | > 1000 | 30 nM | – | – | – | –
11 | C[C@H](NC(=O)c1cccc2c1N(Cc1ccc(Cl)cc1Br)CC2)c1ccc(C(=O)O)cc1 | 8.3 nM | > 1000 | 114 | > 1000 | > 1000 | > 1000 | > 1000 | > 1000 | 2.3 nM | – | – | – | –
12 | C[C@H](NC(=O)c1cccc2c1N(Cc1cccc(C#N)c1)CC2)c1ccc(C(=O)O)cc1 | 212 nM | 582 | > 1000 | > 1000 | > 1000 | > 1000 | > 1000 | > 1000 | 7.5 nM | – | – | – | –

Next, values leading:

Row | IC50 [1] | Ratio Ki (Homo sapiens [2]) | Ratio Ki (Homo sapiens [3]) | Ratio Ki (Homo sapiens [4]) | Ratio Ki (Homo sapiens [5]) | Ratio Ki (Homo sapiens [6]) | Ratio Ki (Homo sapiens [7]) | Ratio Ki (Homo sapiens [8]) | Ki [9] | half-life [10] | bioavailability [11] | clearance [12] | EC50 [13] | Structure (SMILES)
13 | 2.2 nM | 647 | 670 | > 1000 | > 1000 | > 1000 | > 1000 | > 1000 | 0.4 nM | – | – | – | – | C[C@H](NC(=O)c1cc(Cl)cc2c1N(Cc1ccc(C(F)(F)F)cc1)CC2)c1ccc(C(=O)O)cc1
14 | 6.2 nM | 488 | 907 | > 1000 | > 1000 | > 1000 | > 1000 | > 1000 | 1.8 nM | – | – | – | – | C[C@H](NC(=O)c1cccc2c1N(Cc1ccc(F)cc1)CC2)c1ccc(C(=O)O)cc1
15 | 2.1 nM | > 1000 | > 1000 | > 1000 | > 1000 | > 1000 | > 1000 | > 1000 | 0.37 nM | – | – | – | – | C[C@H](NC(=O)c1cc(F)cc2c1N(Cc1ccc(C(F)(F)F)cc1)CC2)c1ccc(C(=O)O)cc1
16 | 4.7 nM | 795 | 88 | > 1000 | > 1000 | > 1000 | > 1000 | > 1000 | 6.7 nM | – | – | – | – | C[C@H](NC(=O)c1cccc2c1N(Cc1ccc(C(F)(F)F)cc1Br)CC2)c1ccc(C(=O)O)cc1
17 | 3 nM | 153 | 504 | > 1000 | > 1000 | > 1000 | > 1000 | > 1000 | 0.66 nM | – | – | – | – | C[C@H](NC(=O)c1cc(C(F)(F)F)cc2c1N(Cc1ccc(C(F)(F)F)cc1)CC2)c1ccc(C(=O)O)cc1
18 | 114 nM | > 692 | > 281 | > 1000 | > 1000 | > 1000 | > 1000 | > 1000 | 14 nM | – | – | – | – | C[C@H](NC(=O)c1cccc2c1N(Cc1ccc(C(C)(C)C)cc1)CC2)c1ccc(C(=O)O)cc1
19 | 2.8 nM | 687 | 880 | > 1000 | > 1000 | > 1000 | > 1000 | > 1000 | 1.5 nM | – | – | – | – | C[C@H](NC(=O)c1cccc2c1N(Cc1ccc(OC(F)(F)F)cc1)CC2)c1ccc(C(=O)O)cc1
20 | 5.8 nM | > 1000 | > 1000 | > 1000 | > 1000 | > 1000 | > 1000 | > 1000 | 0.78 nM | – | – | – | – | Cc1ccc(CN2CCc3cccc(C(=O)N[C@@H](C)c4ccc(C(=O)O)cc4)c32)cc1
21 | 1.1 nM | 338 | 241 | > 1000 | > 1000 | > 1000 | > 1000 | > 1000 | 0.34 nM | 4.8 h | 73% | 12 mL/min/kg | – | C[C@H](NC(=O)c1cccc2c1N(Cc1ccc(Cl)c(Cl)c1)CC2)c1ccc(C(=O)O)cc1
22 | 0.92 nM | > 1000 | > 1000 | > 1000 | > 1000 | > 1000 | > 1000 | > 1000 | 0.44 nM | 4.7 h | 102% | 9 mL/min/kg | – | C[C@H](NC(=O)c1cccc2c1N(Cc1ccc(Cl)cc1)CC2)c1ccc(C(=O)O)cc1
